# Hits are enriched below; roughly 2% of the tested compounds scored in any of these assays.
# FLuc stim CS: firefly luciferase counter-screen for stimulation assays. activation factor at 10 µM. AID 1027. P08659. 200,000 tested, under 10 active. ATPlite luciferase biochemical, luminescence, 10 min; 0 = ATP-free wells, 1 = DMSO control;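 active = luciferase activation factor, scaled between plate controls, of at least 2 with compound at 10 µM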
# Target sequence (P08659 whole entry, looked up): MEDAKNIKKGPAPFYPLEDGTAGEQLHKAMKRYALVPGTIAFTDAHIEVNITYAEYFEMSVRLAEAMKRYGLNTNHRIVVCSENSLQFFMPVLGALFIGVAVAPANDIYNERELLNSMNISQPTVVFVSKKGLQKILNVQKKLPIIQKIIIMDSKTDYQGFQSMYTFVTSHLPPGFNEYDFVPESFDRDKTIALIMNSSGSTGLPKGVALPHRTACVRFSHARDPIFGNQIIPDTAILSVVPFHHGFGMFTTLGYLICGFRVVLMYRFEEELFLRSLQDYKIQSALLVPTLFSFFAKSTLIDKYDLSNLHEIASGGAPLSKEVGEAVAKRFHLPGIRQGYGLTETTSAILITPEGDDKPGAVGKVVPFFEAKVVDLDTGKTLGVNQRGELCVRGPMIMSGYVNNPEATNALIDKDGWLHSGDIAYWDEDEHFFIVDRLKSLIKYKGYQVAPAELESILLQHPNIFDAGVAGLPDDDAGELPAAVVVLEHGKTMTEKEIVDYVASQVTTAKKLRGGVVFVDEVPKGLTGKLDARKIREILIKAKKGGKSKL
#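 Assay system – cell-free luciferase reagent · Medium – PBS-based ATP solution · Dosing – test compounds dosed from 2 mM stocks in 100% DMSO · Timing – 10 min, room temperature · Technique – light output (luminescence) · Measure – luminescence gain marking luciferase activators · Controls – No-ATP low control, compound-free enzyme-plus-ATP high control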
# PPC-1+TRAIL kill: PPC-1 cancer cell killing with TRAIL present; PPC-1 cells + TRAIL, ATPLite viability luminescence; cell killing (% activity), % at 4 µM or 5 µM; 0.41% of 220,000 active;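 active = cell killing above 50% in the first pass at 4 µM, then a duplicate retest at 5 µM averaging 50% or more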;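 note: plate controls were cells with TRAIL plus DMSO for no effect and medium-only wells lacking cells for full effect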
# FLuc inhib CS: Photinus pyralis luciferase inhibition counter-screen | P08659 | ATPLite firefly luciferase biochemical luminescence, 10 min | inhibition, % at 10 µM | 1.5% of 200,000 active | AID 1006;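 active = inhibition above about 50% when tested at 10 µM, limit read from the data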
# TRAIL sens C8: caspase-8 TRAIL sensitization; NB7+C8 cells + TRAIL, ATPlite viability luminescence; inhibition (viability loss, TRAIL sensitization), % at 10 µM; 1% of 360,000 active; AID 624354;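 active = compounds causing at least 50% loss of cell viability in the single-dose screen, relative to plate controls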
# HSP90 refold inh: inhibitors of HSP90 luciferase refolding in rabbit reticulocyte lysate; 0.91% of 290,000 active; inhibition, % at 5.6 µM; AID 1789; luciferase refolding luminescence, 3 h;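 active = inhibition above the screen-wide mean plus 3 SD, computed separately per campaign, cut at about 16% in these data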;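 note: 0% = DMSO wells and 100% = 60 µM geldanamycin wells; inhibitors lower the luminescence because luciferase stays unfolded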
# PPC1 cytotox: PPC-1 cell cytotoxicity. shares compounds with PPC-1+TRAIL kill. PPC-1 viability, ATPlite luminescence, overnight. cytotoxicity, % at 5 µM. 50% of 1,200 active. AID 1447;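 active = reconfirmed compounds whose average cytotoxicity reaches 50% or more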;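 note: 0% = DMSO-treated cells and 100% = wells holding medium but no cells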
# * hit, by the source's call; nt = not tested or not shown.
SMILES,FLuc stim CS,PPC-1+TRAIL kill,FLuc inhib CS,TRAIL sens C8,HSP90 refold inh,PPC1 cytotox
CN(C)c1ccc(/C=N/NC(=O)c2ccn(C)n2)cc1,nt,39,nt,49,-1,26
Cc1nc2cc(C)c(C)cc2s1,0.9,6,8,-3,3,nt
O=C(NCCNc1ccccc1[N+](=O)[O-])c1cc(F)c(F)cc1Cl,nt,nt,nt,13,5,nt
COc1ccc2[nH]c3nc(SC(C)C)nnc3c2c1,0.4,58*,63*,63*,6,56*
O=C(NCc1ccc2c(c1)OCO2)c1cc(-c2ccccc2)on1,1,21,-2,-1,0,13
CC[n+]1c(/C=C2\Sc3ccccc3N2C)ccc2cccc(C)c21,1,36,2,25,-2,26
Cc1cc(NC(=O)c2cccnc2)ccc1Br,nt,nt,nt,3,-3,nt
C/C(=N/OCC(=O)Nc1ccc(C)cc1C)c1cccs1,1.1,-12,-7,3,0,2
O=C(Nc1cccnc1Cl)c1ccc2c(Cl)c3c(nc2c1)CCC3,0.1,63*,91*,76*,2,65*
O=C(/C=C\Nc1cccc(F)c1)c1ccc2c(c1)OCO2,0.1,74*,90*,72*,1,71*
Cc1ccc(-c2ccc(NC(=O)C3C4C=CC(C4)C3C(=O)O)cc2)o1 (stereo unspecified),1,8,3,3,1,17
O=C(c1ccc2c3n(nc2c1)-c1ccccc1CO3)N1CCOCC1,nt,45,nt,51*,nt,49
CCC(C)(C)c1ccc(Oc2cccc(C(=O)O)c2)cc1,nt,-4,nt,18,-4,nt
Cc1cccc(N2C(=S)NC3c4ccccc4OC2(C)C3C(=O)N(C)C)c1 (stereo unspecified),1.1,4,-11,-4,0,-1
C=CCC1(CC=C)CCCN1Cc1nc(COc2ccccc2)no1,nt,7,nt,9,1,nt
N=c1cc(C2(O)CCCCC2)n2c(nc3ccccc32)s1,0.1,75*,94*,84*,9,78*
COC(=O)c1cccc(-c2ccc(/C=N/N3C(=O)C4C5C=CC(C6CC56)C4C3=O)o2)c1 (stereo unspecified),1,9,-3,-3,0,nt
COc1ccc(/C=C/C(=O)NC(=S)NNC(=O)Cc2cccs2)cc1,1,12,-1,11,1,6
Cc1ccc2[nH]c(O)c(N=Nc3nc4ccccc4s3)c2c1,nt,10,nt,-5,-2,nt
CC1C(=O)NN=C1C(=O)N/N=C\C(Br)=C\c1ccccc1 (stereo unspecified),0,78*,95*,74*,-4,79*
COc1ccc2c(c1)CCc1c(C(=O)NCc3ccco3)noc1-2,0.9,16,9,2,-1,11
COc1cccc(/C(C)=N/Nc2ccc(S(=O)(=O)N3CCCCC3)cn2)c1,nt,nt,nt,1,nt,nt
O=C(c1ncc[nH]1)c1ccccc1C(=O)N1CCOCC1,1,6,-1,-15,0,5
CCOC(=O)c1cnn(-c2ncnc3c2oc2ccccc23)c1N,0.6,27,41,47,nt,6
CS(=O)(=O)c1ccc(S(=O)(=O)N2CCN(C(=O)C(O)c3ccccc3)CC2)cc1 (stereo unspecified),nt,nt,nt,3,nt,nt
SMILES,FLuc stim CS,PPC-1+TRAIL kill,FLuc inhib CS,TRAIL sens C8,HSP90 refold inh,PPC1 cytotox
O=S1(=O)N[C@@H](Cc2ccccc2)COc2cc(N3CCC[C@@H]3CO)ccc21,nt,nt,nt,-1,nt,nt
O=C(Nc1nc2ccc(F)cc2s1)c1ccccn1,0.1,60*,90*,nt,56*,62*
N/C(=N\OC(=O)c1ccc(Cl)cc1Cl)c1ccccc1,0.1,65*,95*,94*,16,62*
CCOC(=O)C1(C)CCCN1C(=O)c1ccc(F)c(Cl)c1 (stereo unspecified),nt,nt,nt,9,nt,nt
Cc1nc(/C(N)=N/OC(=O)c2ccccc2Cl)c(C(F)(F)F)o1,nt,12,nt,-19,2,nt
Cc1ccc(C#N)c(SCC(=O)Nc2nccs2)n1,0.9,54*,12,47,0,59*
COC(=O)c1ccc(COc2ccc(C)cc2[N+](=O)[O-])o1,nt,11,nt,4,11,-14
NC1=NC2CS(=O)(=O)CC2S1 (stereo unspecified),1.1,17,-8,3,1,nt
CSc1ccc(CN2CCC2(C)C(=O)NCc2ccc3c(c2)OCO3)cc1 (stereo unspecified),nt,nt,nt,3,nt,nt
O=C(/C=C/c1ccc(Cl)cc1Cl)Nc1cccc(S(=O)(=O)NC2=NCCC2)c1,0,87*,96*,91*,-2,88*
O=Cc1cc2cc3c(cc2nc1Cl)OCCO3,nt,14,nt,nt,6,nt
Cc1ccc(NC(=O)C2Cc3ccccc3CN2C(=O)c2ccco2)cc1S(=O)(=O)N(C)C (stereo unspecified),nt,nt,nt,5,15,nt
O=C(Nc1cccc(S(=O)(=O)C(F)F)c1)c1ccc(S(=O)(=O)N2CCOCC2)cc1,1.1,-4,-8,21,3,-6
CC(=O)Cc1cc(O)c2ccccc2c1OC(=O)c1ccccc1,1,12,-5,3,6,11
Cc1ccc(C(=O)Nc2ncc3c(Cl)cccc3n2)cc1,0.1,74*,94*,83*,2,67*
Cc1cccc(NC(=O)c2c(C)nc3ccccn23)c1,1,10,5,-5,-2,nt
Cc1ccc(-c2cc3c(N=O)c4ccccc4c-3n[nH]2)cc1,0.1,95*,94*,93*,58*,94*
Cc1nc2ccccc2c(=O)n1NC(=O)Cc1ccc([N+](=O)[O-])cc1,1,24,-2,-8,0,nt
Cc1cccc(OCCn2c(NC(=O)c3ccco3)nc3ccccc32)c1,1,7,4,13,1,13
CCCNC(=O)c1cc(C2CCCCN2S(=O)(=O)Cc2cccc(C(F)(F)F)c2)on1 (stereo unspecified),nt,nt,nt,-6,nt,nt
COc1ccc(-c2nc3n(c2C)CCC3)cc1,nt,-11,nt,7,4,nt
COc1ccc(CN(C(=O)c2ccco2)c2ccc(Br)cc2)cc1OC,1.1,-8,-8,-8,-3,nt
O=S(=O)(NCCSc1ccccc1)c1ccc(F)cc1,1,-2,-1,-5,3,-3
